ChEMBL document CHEMBL1121853, “New antiarrhythmic agents. 7. 2,3-Diaminopropionanilides” (J Med Chem, 1981)

How the values were obtained:
Rattus norvegicus [1] = assay: Anesthetic activity of compound (0.125%) was evaluated by duration of sciatic nerve block; type: functional
Summary of the method: (§1)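 Rat sciatic nerve block: 0.2 mL of test solution (concentration as base, with 1:100 000 epinephrine) injected into the mid-thigh around the sciatic nerve trunk, both hind limbs. Five rats per concentration, so up to 10 blocks. Animals examined at frequent intervals for onset of and recovery from motor block. Duration given as mean ± standard deviation.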

Rattus norvegicus [2] = assay: Anesthetic activity of compound (0.5%) was evaluated by duration of sciatic nerve block; type: functional; summary of the method: as §1
[3] = Lethal dose of compound evaluated by administering intraperitoneally to female CRCD mice; type: toxicity, organism-based; settings: mouse, in vivo, ip
Summary of the method: (§2)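 Female CRCD mice (20–25 g), in groups, given compound dissolved in isotonic saline or distilled water, either by tail-vein (iv) or intraperitoneal injection. Doses expressed as base. LD50 and 95% confidence limits calculated by the minimum logit chi-square method.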

Rattus norvegicus [4] = assay: Anesthetic activity of compound (0.25%) was evaluated by duration of sciatic nerve block; type: functional; summary of the method: as §1
Mus musculus [5] = species: Mus musculus; assay: Effective dose of compound that evoked CNS toxicity in mice in the form of convulsions; type: functional
Summary of the method: (§3)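 Mice dosed subcutaneously, groups of 10. Over a 20-min period they were watched for ataxia, convulsions, loss of righting reflex or death, then each was placed in chloroform-vapor-saturated air until respiration ceased. ED50 with 95% Fieller limits for protection against tachycardia, ataxia and convulsions, calculated by Berkson's logit chi-square method.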

Mus musculus [6] = assay: Percent protection against chloroform induced tachycardia in mice at 15.8 mg/kg; Inactive; type: functional
Mus musculus [7] = species: Mus musculus; assay: Effective dose of compound that evoked CNS toxicity in mice in the form of ataxia; type: functional; summary of the method: as §3
Mus musculus [8] = assay: CNS toxicity expressed as percent of ataxia evoked in mice at a dose of 100 mg/kg; type: functional
Rattus norvegicus [9] = assay: Anesthetic activity of compound (1.0%) was evaluated by duration of sciatic nerve block; type: functional; summary of the method: as §1
Mus musculus [10] = assay: CNS toxicity expressed as percent of convulsions evoked in mice at a dose of 100 mg/kg; type: functional
[11] = Lethal dose of compound evaluated by administering intravenously to female CRCD mice; type: toxicity, organism-based; settings: mouse, in vivo, iv; summary of the method: as §2
Mus musculus [12] = assay: Percent protection against chloroform induced tachycardia in mice at 100 mg/kg; type: functional
Rattus norvegicus [13] = assay: Anesthetic activity of compound (2.0%) was evaluated by duration of sciatic nerve block
Mus musculus [14] = species: Mus musculus; assay: Effective dose of compound that protects mice against chloroform induced tachycardia; type: functional; summary of the method: as §3
Mus musculus [15] = assay: CNS toxicity expressed as percent of convulsions evoked in mice at a dose of 79.4 mg/kg; Inactive; type: functional
Mus musculus [16] = assay: Percent protection against chloroform induced tachycardia in mice at 79.4 mg/kg; Inactive; type: functional
Mus musculus [17] = assay: CNS toxicity expressed as percent of ataxia evoked in mice at a dose of 79.4 mg/kg; type: functional
Rattus norvegicus [18] = assay: Anesthetic activity of compound (0.125%) was evaluated by duration of sciatic nerve block; NB= no blocks (0/10); type: functional, organism-based; summary of the method: as §1
Mus musculus [19] = assay: Percent protection against chloroform induced tachycardia in mice at 398 mg/kg; type: functional
Rattus norvegicus [20] = assay: Anesthetic activity of compound (0.25%) was evaluated by duration of sciatic nerve block; NB= no blocks (0/10); type: functional, organism-based; summary of the method: as §1
Mus musculus [21] = assay: CNS toxicity expressed as percent of convulsions evoked in mice at a dose of 200 mg/kg; Inactive; type: functional
Mus musculus [22] = assay: CNS toxicity expressed as percent of ataxia evoked in mice at a dose of 200 mg/kg; Inactive; type: functional
Mus musculus [23] = assay: Percent protection against chloroform induced tachycardia in mice at 200 mg/kg; Inactive; type: functional
Mus musculus [24] = assay: Percent protection against chloroform induced tachycardia n mice at 631 mg/kg; Inactive; type: functional
Mus musculus [25] = assay: CNS toxicity expressed as percent of convulsions evoked in mice at a dose of 631 mg/kg; type: functional
Mus musculus [26] = assay: CNS toxicity expressed as percent of ataxia evoked in mice at a dose of 631 mg/kg; type: functional
Mus musculus [27] = assay: Percent death against chloroform induced tachycardia in mice at 631 mg/kg; type: functional
Summary of the method: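 Mice in groups of 10, dosed subcutaneously, then watched for 20 min for ataxia, convulsions, loss of righting reflex or death. Survivors were placed individually in chloroform-vapour-saturated air until respiration ceased. Percent of animals dead at the single dose was recorded alongside protection, ataxia and convulsion counts.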

Mus musculus [28] = assay: CNS toxicity expressed as percent of ataxia evoked in mice at a dose of 50.1 mg/kg; type: functional
Mus musculus [29] = assay: CNS toxicity expressed as percent of ataxia evoked in mice at a dose of 10 mg/kg; type: functional

Compound	Duration (Rattus norvegicus [1]) [min]	Duration (Rattus norvegicus [2]) [min]	LD50 [3] [mg/kg]	Duration (Rattus norvegicus [4]) [min]	ED50 (Mus musculus [5]) [mg/kg]	ED50 (Mus musculus [7]) [mg/kg]	Duration (Rattus norvegicus [9]) [min]	ED50 (Mus musculus [14]) [mg/kg]	further results
CCCN(CC)CC(C(=O)Nc1ccc(OC)cc1C)N(CC)CCC (centres undefined)	96	227	66	107					
C=CCN(C)CC(C(=O)Nc1c(C)cccc1C)N(C)CC=C (centres undefined)					17	13			Protection (Mus musculus [6]): 30%
CCN(CC)CC(C(=O)Nc1cccc(OC)c1)N(CC)CC (centres undefined)	77	100		87			145		Ataxia (Mus musculus [8]): 0%; Convulsions (Mus musculus [10]): 0%; LD50 [11]: 20 mg/kg; Protection (Mus musculus [12]): 60%; Duration (Rattus norvegicus [13]): 265 min
CCCN(CC)C(CC)C(=O)Nc1c(C)cccc1C (centres undefined) [ETIDOCAINE]	156	279	56	222					LD50 [11]: 7 mg/kg
Cc1cccc(C)c1NC(=O)C(CN(C)C(C)C)N(C)C(C)C (centres undefined)					9.3	6		6.1	
Cc1cccc(C)c1NC(=O)C(CN1CCCC1)N1CCCC1 (centres undefined)					12	12		14	
CCCN(CC)CC(C(=O)Nc1ccccc1OC)N(CC)CCC (centres undefined)	80	260		116					LD50 [11]: 11 mg/kg
CCOc1ccccc1NC(=O)C(CN(C)CC)N(C)CC (centres undefined)	78	136	94	105			189		
Cc1cccc(C)c1NC(=O)C(CN1CCOCC1)N1CCOCC1 (centres undefined)	72	102		72			138		Convulsions (Mus musculus [15]): 0%; Protection (Mus musculus [16]): 10%; Ataxia (Mus musculus [17]): 100%; Duration (Rattus norvegicus [13]): 193 min
CCN(CC)CC(C(=O)Nc1cc(C)ccc1OC)N(CC)CC (centres undefined)	94	166	81	125	137	96	273	106	
CCN(CC)CC(=O)Nc1c(C)cccc1C [LIDOCAINE]		123		102		42	162	61	
CCOc1ccc(NC(=O)C(CN(C)C)N(C)C)cc1OCC (centres undefined)		83			317	199	133		Duration (Rattus norvegicus [18]): No blocks; Protection (Mus musculus [19]): 50%; Duration (Rattus norvegicus [20]): No blocks; Duration (Rattus norvegicus [13]): 147 min
CCOc1ccccc1NC(=O)C(CN(CC)CC)N(CC)CC (centres undefined)	140	176	81	138					
CCN(CC)CCC(=O)Nc1c(C)cccc1C		146		110		52	184	69	
CCN(CC)CC(C(=O)Nc1ccc(OC)cc1C)N(CC)CC (centres undefined)	162	157	102	151			150		Duration (Rattus norvegicus [13]): 184 min
Cc1cccc(C)c1NC(=O)C1CNCCN1 (centres undefined)									Convulsions (Mus musculus [21]): 0%; Ataxia (Mus musculus [22]): 0%; Protection (Mus musculus [23]): 10%
C#CCN(C)CC(C(=O)Nc1c(C)cccc1C)N(C)CC#C (centres undefined)									Protection (Mus musculus [24]): 0%; Convulsions (Mus musculus [25]): 40%; Ataxia (Mus musculus [26]): 40%; Death (Mus musculus [27]): 40%
Cc1cccc(C)c1NC(=O)C(C)N (centres undefined) [TOCAINIDE]		44				146	79	250	LD50 [11]: 94 mg/kg
Cc1cccc(C)c1NC(=O)C(CN(C)C)N(C)C (centres undefined)					23	16		17	
COCCN(C)CC(C(=O)Nc1c(C)cccc1C)N(C)CCOC (centres undefined)					5.1	4.3		2.6	
CCN(CC)CC(C(=O)Nc1ccccc1OC)N(CC)CC (centres undefined)		66	70	91	65		178	81	Ataxia (Mus musculus [28]): 40%; Duration (Rattus norvegicus [13]): 184 min
CCN(C)CC(C(=O)Nc1c(C)cccc1C)N(C)CC (centres undefined)					12			13	Ataxia (Mus musculus [29]): 100%
